Assay results taken from PubChem BioAssay AID493234 (Broad Institute, 2011).
Several values for one entry are separate records, joined by “and”; a condition that tells them apart may be missing. Identical values can stand only once. Activity calls are given as the source filed them.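 How the source made its calls: active means fitted curve rises to an activation of 500 at or below the top valid dose; inactive means the rest, including activity in the falling direction.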

Test system: not listed separately
Assay: HRE-luciferase activation in zinc medium, dose response, mechanism study for HIF pathway activator project, cell-based, U2OS, luminescence, dry powder, set 2 (AID 493234)
Conditions: U2OS HRE-luciferase, zinc medium, luminescence; at 38 µM (top of the series)
Procedure, shortened: (§1)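 Measured by: Steady-Glo luminescence; material: human U2OS osteosarcoma cells stably expressing 3×HRE-driven luciferase reporter; also added: zinc sulfate at 50 µM final; schedule: 24 h pre-growth, 24 h compound treatment; compound dosing: 8 concentrations, 3-fold dilution steps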

| Compound | activation |
| --- | --- |
| Oc1ccc(CNC2CCc3ccccc32)c2cccnc12 (configuration not stated) | -23.4% (inactive) |
| O=C(Nc1nc(-c2ccccc2)cs1)c1cc(-c2ccccc2)on1 | -1.71% (inactive) |
| Cc1cccc(CNC(=O)c2cc(-c3ccccc3)on2)c1 | -0.529% (inactive) |
| c1ccc(-c2nnc(-c3ccccn3)nc2Nc2nc3ccccc3s2)cc1 | -16.5% (inactive) |
| Oc1ccc(CN2CCc3ccccc3C2)c2cccnc12 | -19.3% (inactive) and -19.9% (inactive) |
| Cn1c(NC(=O)c2cc(-c3ccccc3)on2)nc2ccccc21 | -0.203% (inactive) |
| CN(C)CCNC(=O)c1cc(-c2ccccc2)on1 | 9.51% (inactive) |
| O=C(NCc1ccccc1)c1cc(-c2ccccc2)on1 | 32.9% (inactive) |
| CC(C)(C)OC(=O)N1CCN(Cc2ccc(O)c3ncccc23)CC1 | 4.29% (inactive) |
| O=C(NCCCN1CCOCC1)c1cc(-c2ccccc2)on1 | 449% (inactive) |
| O=C(Nc1ccc2ccccc2n1)c1cc(-c2ccccc2)on1 | -7.7% (inactive) |
| c1ccc(-c2cnc(Nc3nc(-c4ccccn4)nnc3-c3ccccc3)s2)cc1 | 19.5% (inactive) |
| Oc1ccc(CN2CCC3CCCCC3C2)c2cccnc12 (configuration not stated) | 275% (inactive) |
| OCC1CCN(Cc2ccc(O)c3ncccc23)CC1 | 12.5% (inactive) |
| O=C(c1cc(-c2ccccc2)on1)N1CCC(CO)CC1 | -4.31% (inactive) |
| O=C(Nc1nnc(-c2ccccc2)s1)c1cc(-c2ccccc2)on1 | 4.85% (inactive) |
| O=C(Nc1cnc2ccccc2c1)c1cc(-c2ccccc2)on1 | 10.1% (inactive) |
| O=C(NCC1CCCCC1)c1cc(-c2ccccc2)on1 | 52.6% (inactive) |
| O=C(c1cc(-c2ccccc2)on1)N1CCC(N2CCOCC2)CC1 | 1.96% (inactive) |
| N#CC1(c2ccccc2)CCN(Cc2ccc(O)c3ncccc23)CC1 | 27.6% (inactive) |
| O=C(NCCN1CCCCC1)c1cc(-c2ccccc2)on1 | 32.2% (inactive) |
| Cc1ccc(NC(=O)c2cc(-c3ccccc3)on2)cn1 | 20.6% (inactive) |
| O=C(c1cc(-c2ccccc2)on1)N1CCc2cccnc21 | 3.59% (inactive) |
| O=C(NC1Cc2ccccc2C1)c1cc(-c2ccccc2)on1 | 56% (inactive) |

| Compound | activation |
| --- | --- |
| c1ccc(-c2nnc(Nc3nc(-c4ccccn4)nnc3-c3ccccc3)s2)cc1 | 141% (inactive) |
| Cc1cccc(NC(=O)c2cc(-c3ccccc3)on2)n1 | 24.2% (inactive) |
| COc1ccccc1N1CCN(Cc2ccc(O)c3ncccc23)CC1 | -1.45% (inactive) |
| O=C(Nc1cn2ccccc2n1)c1cc(-c2ccccc2)on1 | 7.47% (inactive) |
| O=C(NCC1CC1)c1cc(-c2ccccc2)on1 | 386% (inactive) |
| Cc1ccccc1CNC(=O)c1cc(-c2ccccc2)on1 | 15.2% (inactive) |
| Oc1ccc(CNC2Cc3ccccc3C2)c2cccnc12 | 217% (inactive) |
| O=C(Nc1nc2ccccc2s1)c1cc(-c2ccccc2)on1 | 14.8% (inactive) |
| Cn1c(-c2ccccc2)cnc1NC(=O)c1cc(-c2ccccc2)on1 | 9.13% (inactive) |
| c1ccc(-c2csc(Nc3nc(-c4ccccn4)nnc3-c3ccccc3)n2)cc1 | 86.1% (inactive) |
| O=C(c1cc(-c2ccccc2)on1)N1CCN(c2ccncc2)CC1 | -5.2% (inactive) |
| O=C(NCCCO)c1cc(-c2ccccc2)on1 | 325% (inactive) |
| O=C(Nc1ncc(-c2ccccc2)o1)c1cc(-c2ccccc2)on1 | -4.08% (inactive) |
| Cn1c(-c2ccccc2)cnc1Nc1nc(-c2ccccn2)nnc1-c1ccccc1 | 109% (inactive) |
| CN1CCN(C(=O)c2cc(-c3ccccc3)on2)CC1 | -12.5% (inactive) |
| Cc1ccc(CNC(=O)c2cc(-c3ccccc3)on2)cc1 | -6.78% (inactive) |
| O=C(c1cc(-c2ccccc2)on1)N1CCC(N2CCCC2)CC1 | 4.99% (inactive) |
| Oc1ccc(CN2CCC(Cc3ccccc3)CC2)c2cccnc12 | -5.34% (inactive) |
| O=C(Nc1ncc2ccccc2n1)c1cc(-c2ccccc2)on1 | 34.5% (inactive) |
| CC1CN(Cc2ccc(O)c3ncccc23)CC(C)O1 (configuration not stated) | -5.99% (inactive) |
| c1ccc(-c2nnc(-c3ccccn3)nc2Nc2cnc3ccccc3n2)cc1 | -25.9% (inactive) |
| O=C(NCCN1CCOCC1)c1cc(-c2ccccc2)on1 | 430% (inactive) |
| CC(C)(C)CCNC(=O)c1cc(-c2ccccc2)on1 | 247% (inactive) |
| O=C(NC1CCc2ccccc2C1)c1cc(-c2ccccc2)on1 (configuration not stated) | -5.89% (inactive) |

Test system: U2OS HRE-luciferase, zinc medium, luminescence
Assay: as above
Conditions: not given
Procedure, shortened: as §1

| Compound | AC500 |
| --- | --- |
| c1ccc(-c2nnc(-c3ccccn3)nc2NCCN2CCOCC2)cc1 | 15.7 µM |
| c1ccc(-c2nnc(-c3ccccn3)nc2NCc2ccccn2)cc1 | 20.8 µM |
| CC(C)(C)CCNc1nc(-c2ccccn2)nnc1-c1ccccc1 | 4.65 µM and 2.47 µM |
| O=C(NCCCCO)c1cc(-c2ccccc2)on1 | 12.1 µM |
| c1ccc(CNc2nc(-c3ccccn3)nnc2-c2ccccc2)cc1 | 6.89 µM |
| OCCCNc1nc(-c2ccccn2)nnc1-c1ccccc1 | 22.9 µM |
| c1ccc(-c2nnc(-c3ccccn3)nc2NCc2cccnc2)cc1 | 19 µM |
| Cc1cccc(Nc2nc(-c3ccccn3)nnc2-c2ccccc2)n1 | 13.2 µM |
| CN(C)c1nc(-c2ccccn2)nnc1-c1ccccc1 | 20.2 µM |
| CC(C)(C)c1ccc(CNc2nc(-c3ccccn3)nnc2-c2ccccc2)cc1 | 2.89 µM |
| Clc1cccc(CNc2nc(-c3ccccn3)nnc2-c2ccccc2)c1 | 2 µM |
| c1ccc(-c2nnc(-c3ccccn3)nc2NCCCN2CCOCC2)cc1 | 16 µM |
| c1ccc(-c2nnc(-c3ccccn3)nc2N2CCN(c3ccncc3)CC2)cc1 | 15.3 µM |
| C[C@@H](Nc1nc(-c2ccccn2)nnc1-c1ccccc1)c1ccccc1 | 6.17 µM |
| c1ccc(-c2nnc(-c3ccccn3)nc2NCC2CCOCC2)cc1 | 18.8 µM |
| C[C@@H](Nc1nc(-c2ccccn2)nnc1-c1ccccc1)C1CCCCC1 | 6.94 µM |
| c1ccc(CCNc2nc(-c3ccccn3)nnc2-c2ccccc2)cc1 | 7.94 µM |
| c1ccc(-c2nnc(-c3ccccn3)nc2N2CCC(c3ccccc3)C2)cc1 (configuration not stated) | 3.01 µM |
| c1ccc(-c2nnc(-c3ccccn3)nc2NCC2CC2)cc1 | 16.1 µM |
| Cc1ccc(Nc2nc(-c3ccccn3)nnc2-c2ccccc2)cn1 | 17.8 µM |

| Compound | AC500 |
| --- | --- |
| c1ccc(-c2ccc(CNc3nc(-c4ccccn4)nnc3-c3ccccc3)cc2)cc1 | 3.41 µM |
| c1ccc(-c2nnc(-c3ccccn3)nc2N2CCC(C3CCCCC3)C2)cc1 (configuration not stated) | 6.32 µM |
| c1ccc(-c2cccc(CNc3nc(-c4ccccn4)nnc3-c3ccccc3)c2)cc1 | 3.69 µM |
| O=C(NCCCn1ccnc1)c1cc(-c2ccccc2)on1 | 16.4 µM |
| c1ccc(-c2nnc(-c3ccccn3)nc2N2CCC(N3CCOCC3)CC2)cc1 | 16.2 µM |
| COc1ccc(CNc2nc(-c3ccccn3)nnc2-c2ccccc2)cc1 | 5.26 µM |
| Cc1cccc(CNc2nc(-c3ccccn3)nnc2-c2ccccc2)c1 | 6.47 µM |
| c1ccc(-c2nnc(-c3ccccn3)nc2NCCc2ccccn2)cc1 | 18 µM |
| C=CCNc1nc(-c2ccccn2)nnc1-c1ccccc1 | 15 µM |
| C[C@H](Nc1nc(-c2ccccn2)nnc1-c1ccccc1)C1CCCCC1 | 5.01 µM |
| Cc1ccc(CNc2nc(-c3ccccn3)nnc2-c2ccccc2)cc1C | 2.19 µM |
| Cc1ccc(CNc2nc(-c3ccccn3)nnc2-c2ccccc2)cc1 | 7.26 µM |
| CC(Nc1nc(-c2ccccn2)nnc1-c1ccccc1)c1ccccc1 (configuration not stated) | 9.22 µM |
| Cc1ccccc1CNc1nc(-c2ccccn2)nnc1-c1ccccc1 | 7.16 µM |
| c1ccc(-c2nnc(-c3ccccn3)nc2NCC2CCCCC2)cc1 | 5.43 µM |
| CCCCNC(=O)c1cc(-c2ccccc2)on1 | 32.2 µM |
| OCC1CCN(c2nc(-c3ccccn3)nnc2-c2ccccc2)CC1 | 21.1 µM |
| COc1cccc(CNc2nc(-c3ccccn3)nnc2-c2ccccc2)c1 | 3.92 µM |
| CN1CCN(c2nc(-c3ccccn3)nnc2-c2ccccc2)CC1 | 15.8 µM |
